Assay outcomes: PubChem, several laboratories
Sampled rows, rich in hits. Any-hit rate of the full collection: about 4.6%.
Mdm2 ligase inh: blocks human Mdm2 ubiquitin ligase activity; Q00987; cell-based MDM2 ubiquitination luciferase reporter, 2 h; 0 = plate control, 100 = twice control, blank-subtracted; signal enhancement, % at 5 µM; actives 0.11% (n = 210,000);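 active means signal enhancement of 30% or more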;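 further: luminescence tracks abundance of the self-degrading MDM2-luciferase fusion protein; higher signal means inhibition of MDM2 E3 ligase activity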
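Assay system: stable mammalian line carrying autodegrading MDM2–luciferase fusion reporter; Input: 2000 cells in each well; Compound dosing: single-point 5 µM; Schedule: 2 h compound exposure at 37 °C; Signal: SteadyLite luciferase luminescence after 15 min room-temperature reagent incubation; Evaluation: % luminescence enhancement versus blank-corrected plate control mean; Benchmarks: plate controls and plate blanks.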
Wee1 degr inh: human Wee1 degradation inhibition, primary screen | P30291 | HeLa Luc-Wee1K328M stability, luciferase luminescence; 100% = proteasome inhibitor MG132 effect | reporter increase, % at 5 µM | actives 1.2% (n = 220,000);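 active means activation above the mean of all tested compounds plus 3 SD, set per screening run, cut at about 8.8% in these data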;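 further: cells exposed to compound for 20 h before luminescence read; 0% = DMSO alone and 100% = MG132 at 30 µM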
STAT1 act: increases IFN-gamma driven STAT1 reporter signal. NIH 3T3 STAT1-luciferase reporter, luminescence; 100% = IFN-gamma alone, no compound. activation (% of control), % at 5.5 µM. actives 2.6% (n = 200,000);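 active means activation above the screen-wide mean activation plus 3 SD, cut at about 130% in these data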;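 further: raw ratio to IFN-gamma control signal so 100% means no change and 0% no light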
p97 ATPase inh: human p97 ATPase inhibition | actives 0.42% (n = 220,000) | inhibition, % at 8 µM | recombinant p97 ATPase, Kinase-Glo ATP luminescence, 3 h; in the data active means inhibition above about 15%;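 further: 0% = DMSO vehicle and 100% = wells lacking enzyme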
Target sequence (P55072 whole entry, looked up): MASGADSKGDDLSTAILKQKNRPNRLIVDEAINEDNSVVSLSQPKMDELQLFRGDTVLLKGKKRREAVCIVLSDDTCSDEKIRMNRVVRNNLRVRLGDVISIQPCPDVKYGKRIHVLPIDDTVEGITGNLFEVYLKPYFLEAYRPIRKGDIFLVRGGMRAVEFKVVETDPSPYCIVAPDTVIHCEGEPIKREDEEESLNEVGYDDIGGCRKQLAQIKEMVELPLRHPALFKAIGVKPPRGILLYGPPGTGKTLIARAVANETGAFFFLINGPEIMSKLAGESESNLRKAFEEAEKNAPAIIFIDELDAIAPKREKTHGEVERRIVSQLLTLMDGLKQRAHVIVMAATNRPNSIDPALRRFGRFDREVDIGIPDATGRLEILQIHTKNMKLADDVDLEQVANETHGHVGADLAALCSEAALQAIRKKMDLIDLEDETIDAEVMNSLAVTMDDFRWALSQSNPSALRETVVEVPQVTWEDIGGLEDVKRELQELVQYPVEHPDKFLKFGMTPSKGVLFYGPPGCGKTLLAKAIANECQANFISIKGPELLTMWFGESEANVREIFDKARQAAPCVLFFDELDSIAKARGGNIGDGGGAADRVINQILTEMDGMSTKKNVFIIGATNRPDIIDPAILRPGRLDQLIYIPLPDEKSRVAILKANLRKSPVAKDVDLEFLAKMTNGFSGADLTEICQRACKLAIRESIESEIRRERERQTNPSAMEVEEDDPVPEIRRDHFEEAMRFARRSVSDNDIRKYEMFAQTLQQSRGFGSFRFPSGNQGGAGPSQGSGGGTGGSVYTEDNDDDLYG
APP 5'UTR act: activates APP 5'UTR luciferase reporter. activation, % at 2 µM. actives 1% (n = 190,000). SH-SY5Y APP 5'UTR luciferase reporter, luminescence; zero percent = DMSO vehicle wells;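 active means activation above a set limit, based on mean plus 3 SD of controls, cut at about 140% in these data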
NF-kB expr up: compounds increasing NF-kB expression in human neuronal cells. actives 1.6% (n = 190,000). NF-kB reporter expression; hits give high values. AID 1239. fold change at 12.5 µM; in the data active means fold change above about 3.3
An asterisk follows results filed as active.

CC1CCCCN1C(=O)c1cc(-c2ccc(Cl)c(Cl)c2)on1 (stereo not drawn) was read as Mdm2 ligase inh -11, Wee1 degr inh 1, STAT1 act 133*, p97 ATPase inh -2, APP 5'UTR act 69 and NF-kB expr up 2.1.
For CCOc1ccc(NC(=O)Nc2cccs2)cc1 the results were Mdm2 ligase inh -6, Wee1 degr inh 0, STAT1 act 123, p97 ATPase inh -2 and NF-kB expr up 4.5*.
`O=C(Nc1ccc(Cl)c(Cl)c1)Nc1ccccc1C(=O)O` gave Mdm2 ligase inh -56, Wee1 degr inh -3, STAT1 act 140*, p97 ATPase inh 4, APP 5'UTR act 215* and NF-kB expr up 7.7*.
`Brc1ccc(-c2noc(C3CCCCC3)n2)cc1` gave Mdm2 ligase inh -2, Wee1 degr inh 0, STAT1 act 128, p97 ATPase inh 0, APP 5'UTR act 85 and NF-kB expr up 2.
For Cc1c(C(=O)/C=C/N(C)C)nnn1-c1ccc(F)c(Cl)c1 the results were Mdm2 ligase inh -5, Wee1 degr inh 10* and p97 ATPase inh 3.
`CC(=O)c1ccc(Nc2cc(C)nc3c(C)cccc23)cc1` gave Mdm2 ligase inh 1, Wee1 degr inh 10*, STAT1 act 123, p97 ATPase inh 1, APP 5'UTR act -87 and NF-kB expr up 1.9.
For Cc1ccc(NC(=O)C2CCCN2S(=O)(=O)c2ccc3c(c2)n(C)c(=O)c(=O)n3C)c(C)c1 (stereo not drawn) the results were Mdm2 ligase inh -7, Wee1 degr inh -2 and p97 ATPase inh 4.
Screening CC1CCC/C(=C\Nc2ccc(O)cc2)C1=O (stereo not drawn) returned Mdm2 ligase inh -1, Wee1 degr inh 0, STAT1 act 136*, p97 ATPase inh 8, APP 5'UTR act -1 and NF-kB expr up 2.1.
COCn1c(-c2ccc(OC)cc2)nc2ccccc21 was read as Mdm2 ligase inh 2, Wee1 degr inh 9.2*, STAT1 act 129*, p97 ATPase inh -12, APP 5'UTR act 118 and NF-kB expr up 2.7.
`CC(=O)/C(N=Nc1c(C)n(C)n(-c2ccccc2)c1=O)=C(\C)O` gave Mdm2 ligase inh -16, Wee1 degr inh -2, STAT1 act 105, p97 ATPase inh 4, APP 5'UTR act -79 and NF-kB expr up 1.
For CC1(C)CC2CC(C)(CN2C(=O)COC(=O)c2cc(Cl)cc(Cl)c2N)C1 (stereo not drawn) the results were Mdm2 ligase inh -5, Wee1 degr inh 0, STAT1 act 106, p97 ATPase inh -2, APP 5'UTR act -1 and NF-kB expr up 0.98.
For CCC(Sc1nc(C)cc(=O)[nH]1)C(=O)Nc1ccc(Cl)cn1 (stereo not drawn) the results were Mdm2 ligase inh -4, Wee1 degr inh -1, STAT1 act 102, p97 ATPase inh 15*, APP 5'UTR act -1 and NF-kB expr up 1.
`COc1ccc(-c2cc(C(F)(F)F)n3nc(C(=O)NCCCN4CCOCC4)cc3n2)cc1` gave Mdm2 ligase inh 9, Wee1 degr inh 10*, STAT1 act 103, p97 ATPase inh 1, APP 5'UTR act -1 and NF-kB expr up 1.2.
Screening Clc1ccc(CSc2nc3ccncc3[nH]2)cc1 returned Mdm2 ligase inh -56, Wee1 degr inh 0, STAT1 act 53, p97 ATPase inh -13, APP 5'UTR act 147* and NF-kB expr up 7.5*.
For Cc1nc(C(C)N(C)Cc2nc(-c3ccc4c(c3)OCO4)no2)c(C)s1 (stereo not drawn) the results were Mdm2 ligase inh -14, Wee1 degr inh -1, STAT1 act 102, p97 ATPase inh -2, APP 5'UTR act 2 and NF-kB expr up 1.4.
Screening COc1ccc(OC)c(-c2csc(NC(=O)c3ccc(OCC4CCCO4)cc3)n2)c1 (stereo not drawn) returned Mdm2 ligase inh -8, Wee1 degr inh 4, STAT1 act 102, p97 ATPase inh 3, APP 5'UTR act 44 and NF-kB expr up 0.61.
Cc1ccc(NC(=O)c2cnccn2)cc1 was read as Mdm2 ligase inh -6, Wee1 degr inh 2, STAT1 act 134*, p97 ATPase inh 0, APP 5'UTR act 43 and NF-kB expr up 2.1.
Screening O=C(Nc1ccc2c(c1)OCO2)c1noc2c1CCCCC2 returned Mdm2 ligase inh -8, Wee1 degr inh 10*, STAT1 act 142*, p97 ATPase inh 0, APP 5'UTR act 178* and NF-kB expr up 7.7*.
Screening Cc1[nH]n(-c2ccccc2)c(=O)c1C=NC1CCCCC1 returned Mdm2 ligase inh -29, Wee1 degr inh 1, STAT1 act 120, p97 ATPase inh 6, APP 5'UTR act -1 and NF-kB expr up 6.1*.
CCc1ccccc1NC(=O)Nc1cc(F)ccc1F was read as Mdm2 ligase inh -8, Wee1 degr inh 1, STAT1 act 100, p97 ATPase inh 2, APP 5'UTR act -10 and NF-kB expr up 0.92.
`COc1cccc(Nc2nc3ccccc3nc2NS(=O)(=O)c2cccs2)c1` gave Mdm2 ligase inh -5, Wee1 degr inh 1, STAT1 act 98, p97 ATPase inh 2, APP 5'UTR act 6 and NF-kB expr up 0.74.
`O=C(NCCc1ccccn1)C(F)(F)C(F)(F)C(F)(F)C(F)(F)C(F)(F)C(F)(F)C(F)(F)C(F)F` gave Mdm2 ligase inh -11, Wee1 degr inh 0, STAT1 act 106, p97 ATPase inh 3, APP 5'UTR act -25 and NF-kB expr up 0.96.
For O=C(Nc1ccccn1)c1ccc2c(c1)OCCO2 the results were Mdm2 ligase inh -46, Wee1 degr inh 1, STAT1 act 110, p97 ATPase inh -12, APP 5'UTR act 128 and NF-kB expr up 4.2*.
Screening COc1ccc(CCNC(=O)COC(=O)CCC(=O)c2ccc(F)cc2)cc1 returned Mdm2 ligase inh 0, Wee1 degr inh 11*, STAT1 act 91, p97 ATPase inh -3, APP 5'UTR act -5 and NF-kB expr up 1.2.
Screening COc1ccc(C2=NCN(c3ccc(C)cc3)C(=S)N2)cc1 returned Mdm2 ligase inh -10, Wee1 degr inh 2, STAT1 act 113, p97 ATPase inh -4, APP 5'UTR act 54 and NF-kB expr up 1.8.
`Cc1[nH]c2ccccc2c1/C=N/NC(=O)c1cccc(F)c1` gave Mdm2 ligase inh 3, Wee1 degr inh 0, STAT1 act 110, p97 ATPase inh 3, APP 5'UTR act 10 and NF-kB expr up 1.4.
`Cc1ccn2cc(C34CC5CC(CC(C5)C3)C4)nc2c1` gave Mdm2 ligase inh -3, Wee1 degr inh 1, STAT1 act 106, p97 ATPase inh 0, APP 5'UTR act 15 and NF-kB expr up 1.6.
For CCOC(=O)c1ccccc1N/C=C/C(=O)c1cccs1 the results were Mdm2 ligase inh -6, Wee1 degr inh 2, STAT1 act 112, p97 ATPase inh 0, APP 5'UTR act -3 and NF-kB expr up 1.3.
`Nc1ncc(-n2cncn2)c(-c2ccc(Cl)cc2)n1` gave Mdm2 ligase inh -20, Wee1 degr inh 0, STAT1 act 99, p97 ATPase inh -1, APP 5'UTR act 19 and NF-kB expr up 1.4.
